This is an account of results in ChEMBL document CHEMBL3414565, “Discovery of novel AHLs as potent antiproliferative agents” (Eur J Med Chem, 2015).

pIC50: −log10 of the molar value.

Assay [1] deals with MCF7. In words: Induction of apoptosis in human MCF7 cells assessed as early apoptotic cells at 4 uM after 12 hrs by annexin V-FITC/propidium iodide staining-based flow cytometry (reference value: 7.2%). The class given is functional. In outline: (§1)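 MCF-7 cells were plated at 5.0 × 10^6 cells/mL and held 12 or 24 h at 37 °C. Exponentially growing cells then received complete medium (blank) or compound at 0, 2, 4 or 8 for 12 or 24 h. Harvested cells were stained with Annexin V-FITC/PI and analysed by flow cytometry. Quadrants were scored as live, early apoptotic (annexin+/PI−), late apoptotic (double positive) and damaged (PI+ only).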

Assay [2] deals with MCF7. Put plainly: Induction of apoptosis in human MCF7 cells assessed as early apoptotic cells at 8 uM after 24 hrs by annexin V-FITC/propidium iodide staining-based flow cytometry (reference value: 4.5%). The class given is functional. In outline:
as §1
Background: A flow cytometer gives signals particle by particle.

Assay [3] has as its system MCF7. Put plainly: Cell cycle arrest in human MCF7 cells assessed as accumulation at G2/M phase at 8 uM after 24 hrs by propidium iodide staining-based flow cytometry (reference value: 16.27%). The class given is functional.
The test system of assay [4] is MCF7. In words: Induction of apoptosis in human MCF7 cells after 12 to 24 hrs by annexin V-FITC/propidium iodide staining-based flow cytometry. The class given is functional, cell-based. Summed up:
as §1

Assay [5] relates to MCF7. In words: Cell cycle arrest in human MCF7 cells assessed as accumulation at S phase at 8 uM after 24 hrs by propidium iodide staining-based flow cytometry (reference value: 40.08%). The class given is functional.
In assay [6] the test system is MCF7. In words: Cell cycle arrest in human MCF7 cells assessed as accumulation at G1/G0 phase at 2 uM after 24 hrs by propidium iodide staining-based flow cytometry (reference value: 46.77%). The class given is functional.
Assay [7] concerns MCF7. In words: Induction of apoptosis in human MCF7 cells assessed as necrotic cells at 2 uM after 12 hrs by annexin V-FITC/propidium iodide staining-based flow cytometry (reference value: 4.7%). The class given is functional. Summed up: as §1
In assay [8] the test system is MCF7. In words: Induction of apoptosis in human MCF7 cells assessed as necrotic cells at 4 uM after 24 hrs by annexin V-FITC/propidium iodide staining-based flow cytometry (reference value: 6.2%). The class given is functional. In outline: as §1
Assay [9] relates to MCF7. In words: Cell cycle arrest in human MCF7 cells assessed as accumulation at G1/G0 phase at 8 uM after 12 hrs by propidium iodide staining-based flow cytometry (reference value: 60.51%). The class given is functional.
Assay [10] deals with MCF7. In words: Induction of apoptosis in human MCF7 cells assessed as early apoptotic cells at 4 uM after 24 hrs by annexin V-FITC/propidium iodide staining-based flow cytometry (reference value: 4.5%). The class given is functional. Summed up: as §1
Assay [11] deals with MCF7. In words: Cell cycle arrest in human MCF7 cells assessed as accumulation at G2/M phase at 2 to 8 uM by propidium iodide staining-based flow cytometry. Particulars: TDE = time-dependent effect. The class given is functional.
The test system of assay [12] is MCF7. In words: Cell cycle arrest in human MCF7 cells assessed as accumulation at S phase at 2 uM after 12 hrs by propidium iodide staining-based flow cytometry (reference value: 26.65%). The class given is functional.
The test system of assay [13] is MCF7. Put plainly: Induction of apoptosis in human MCF7 cells assessed as early apoptotic cells at 8 uM after 12 hrs by annexin V-FITC/propidium iodide staining-based flow cytometry (reference value: 7.2%). The class given is functional. In outline:
as §1

The test system of assay [14] is MCF7. Put plainly: Induction of apoptosis in human MCF7 cells assessed as viable cells at 4 uM after 24 hrs by annexin V-FITC/propidium iodide staining-based flow cytometry (reference value: 87.1%). The class given is functional. The following applies: MCF7, 24 h, read-out: Activity. Summed up:
as §1

Assay [15] has as its system MCF7. Put plainly: Cell cycle arrest in human MCF7 cells assessed as accumulation at G1/G0 phase at 8 uM after 24 hrs by propidium iodide staining-based flow cytometry (reference value: 46.77%). The class given is functional.
For assay [16], the system named is MCF7. Put plainly: Induction of apoptosis in human MCF7 cells assessed as late apoptotic cells at 8 uM after 12 hrs by annexin V-FITC/propidium iodide staining-based flow cytometry (reference value: 2.7%). The class given is functional. In outline: as §1
Assay [17] can be described thus: Cytotoxicity against human EC9706 cells after 72 hrs by MTT assay. The class given is functional, cell-based. The following applies: EC9706, 72 h. In outline:
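Cells were grown in RPMI1640 and seeded at 5 × 10^3 cells/well, then left 24 h at 37 °C. Medium was replaced with fresh medium holding a range of compound concentrations, from 10 mM DMSO stocks with final DMSO at most 0.1%. Exposure lasted 72 h. MTT (5 mg/mL) was added for 4 h at 37 °C, formazan was dissolved in DMSO and A570 was read. IC50 came from dose-response curves as mean ± SD of three independent experiments.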
Background: Tetrazolium assays rely on reduction of a dye to a coloured formazan, in cell work by metabolically active cells.

In assay [18] the test system is MCF7. Put plainly: Cell cycle arrest in human MCF7 cells assessed as accumulation at S phase at 2 uM after 24 hrs by propidium iodide staining-based flow cytometry (reference value: 40.08%). The class given is functional.
For assay [19], the system named is MCF7. In words: Cell cycle arrest in human MCF7 cells assessed as accumulation at G1/G0 phase at 4 uM after 12 hrs by propidium iodide staining-based flow cytometry (reference value: 60.51%). The class given is functional.

On to `O=C(CSC(=S)N[C@H]1CCOC1=O)Nc1ccc(C(=O)/C=C/c2ccccc2Cl)cc1`, for which the Activity in the assay on MCF7 [1] was 14.7%; in the assay with MCF7 [2], 43.2%; in the assay on MCF7 [3], 63.06%; with MCF7 [4] it was “Dose-dependent effect”; with MCF7 [5] it was 33.39%; in the assay on MCF7 [6], 40.44%. In addition, the Activity in the assay on MCF7 [7] is 4.9%; in the assay on MCF7 [8] it was 4.1%; in the assay on MCF7 [9], 46.48%; in the assay with MCF7 [10] it was 23.6%; in the assay on MCF7 [11], “tde”; in the assay with MCF7 [12] it was 23.92%. Besides, the Activity with MCF7 [13] came to 19%; in the assay with MCF7 [15] it was 14.45%; in the assay on MCF7 [16], 1.6%; with MCF7 [18], 32.7%; in the assay on MCF7 [19], 58.39%. In addition, in the assay with MCF7 [14], the viability at 4 µM stood at 69.3%. The pIC50 in assay [17] was 4.47.

In general, pIC50 refers to the IC50 on a negative log10 scale, so that one unit is a factor of ten. A higher pIC50 goes with a low IC50.
